This is a sample that favours compounds with a hit; in the whole collection about 2.4% have one here.
PGE2 EP2 inh = inhibitors of human EP2 prostaglandin E2 receptor | C6 glioma cells expressing human EP2, cAMP TR-FRET; cells stimulated with saturating PGE2 | inhibition, % at 25 µM | 260,000 tested, 0.52% active;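 active means percent inhibition above 40 after rounding to a whole number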;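 further: rat C6 glioma host cells with rolipram phosphodiesterase inhibitor present; the protocol text gives 20 µM as final concentration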
Target sequence (P43116 whole entry, looked up): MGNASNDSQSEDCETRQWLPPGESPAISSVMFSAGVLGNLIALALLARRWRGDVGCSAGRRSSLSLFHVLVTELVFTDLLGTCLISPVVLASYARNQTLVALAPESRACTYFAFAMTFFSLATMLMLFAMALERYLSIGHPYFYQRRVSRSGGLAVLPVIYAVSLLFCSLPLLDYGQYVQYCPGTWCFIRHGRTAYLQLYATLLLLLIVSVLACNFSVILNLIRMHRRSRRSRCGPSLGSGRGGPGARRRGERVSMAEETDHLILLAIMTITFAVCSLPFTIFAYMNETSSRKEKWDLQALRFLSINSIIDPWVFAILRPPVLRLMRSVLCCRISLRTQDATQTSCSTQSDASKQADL
Tb hexokinase = T. brucei hexokinase 1 inhibition. recombinant TbHK1, G6PDH-coupled NADH A340. inhibition, % at 10 µM. 220,000 tested, 0.11% active;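 active means inhibition of 50% or more in the single-dose primary screen; inactive means inhibition below 50%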
EP2 modulator = modulators of human EP2 prostaglandin E2 receptor; P43116; EP2-expressing cells, cAMP HTRF FRET, PGE2 co-stimulation; induction, % at 25 µM; 260,000 tested, 0.83% active; AID 940;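 active means compounds whose cAMP rise, as percent of the full-agonist control response, exceeds 60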;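 further: rat C6 glioma line stably carrying human EP2 under a CMV promoter; the protocol text gives 20 µM as final concentration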
MT stabilize HCS = microtubule stabilizers in HeLa cells; HeLa tubulin immunostaining HCS, 24 h; share of cells brighter than vehicle mean+2SD; % tubulin-high responders, % at 10 µM; 200,000 tested, 0.83% active; AID 2205;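 active means plate Z-score above 3 for both tubulin-high and condensed-nucleus cell shares, with cell loss under 80%, at 10 µM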;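 further: anti alpha tubulin signal scored within the nucleus-defined area of each cell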
HMGR II inh = blocks class II HMG-CoA reductase of Enterococcus faecalis | 190,000 tested, 0.41% active | inhibition, % at 10 µM | purified E. faecalis HMGR, NADPH absorbance 340 nm kinetic | AID 1066;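 active means inhibition above a set limit, the median over all tested compounds plus 3 SD, cut at about 9.5% in these data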;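 further: enzyme runs in reverse so mevalonate oxidation gives rising NADPH absorbance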
bCat nuc transl = modulators of beta-catenin nuclear translocation; HeLa beta-catenin nuclear translocation, immunofluorescence imaging; nuclear translocation activity, % at 5 µM; 190,000 tested, 0.3% active;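 active means nuclear translocation activity above 50% at 5 µM, with a well cell count of 50 or more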;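 further: per-cell ratio of nuclear to cytoplasmic median beta-catenin stain intensity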
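Technique: fluorescence imaging of beta-catenin antibody stain plus DAPI / Material: human HeLa cell line / Incubation: compound treatment 24 h, 37°C, 5% CO2 / Read-out basis: % activation of per-cell nuclear versus cytoplasmic median beta-catenin signal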
Large screens that a line does not name were inactive; ! = repeats disagree.

COC(=O)C1C(OC(=O)c2ccccc2)CC2CCC1N2C (stereo not drawn)	none
CCCCN1C(=O)/C(=C/C=C/c2ccco2)C(=O)NC1=S	none
C[C@]12Cc3cnc(-c4ccccc4)nc3C[C@@H]1CC[C@H]1[C@H]2CC[C@@]2(C)[C@H]1CC[C@]2(C)O	PGE2 EP2 inh 49 (no result: Tb hexokinase, MT stabilize HCS, HMGR II inh, bCat nuc transl)
OCC[n+]1c2ccccc2nc2ccc(N3CCOCC3)cc21	PGE2 EP2 inh 101 (no result: MT stabilize HCS, HMGR II inh)
O=C(CN1C(=O)CN=C(c2ccccc2Cl)c2c1sc1c2CCCC1)NCc1cccs1	none (no result: Tb hexokinase, MT stabilize HCS, HMGR II inh, bCat nuc transl)
O=S(=O)(Nc1nccs1)c1ccc([As](=O)(O)O)cc1	none (no result: Tb hexokinase, MT stabilize HCS, HMGR II inh, bCat nuc transl)
O=C(CN1C2CCC1CC(O)(c1cccnc1)C2)OC1CCCCC1 (stereo not drawn)	none (no result: Tb hexokinase, MT stabilize HCS, HMGR II inh, bCat nuc transl)
Cc1ccc(NC(=O)CN2C3CCC2CC(O)(c2ccco2)C3)cc1F (stereo not drawn)	none (no result: PGE2 EP2 inh, Tb hexokinase, MT stabilize HCS, HMGR II inh, bCat nuc transl)
Cc1cccc(OCC(=O)N2CCN(C(C)C)CC2)c1	none (no result: Tb hexokinase, MT stabilize HCS, HMGR II inh, bCat nuc transl)
CCCN1CCC[C@@H]2Cc3nc(N)ncc3C[C@H]21	EP2 modulator 66 (no result: Tb hexokinase, MT stabilize HCS, HMGR II inh, bCat nuc transl)
Nc1nonc1-c1cnon1	none (no result: Tb hexokinase, MT stabilize HCS, HMGR II inh, bCat nuc transl)
Cc1ccc(N2C(=O)NC(=O)/C(=C/C=C/c3ccco3)C2=O)cc1	PGE2 EP2 inh 114
CC(C)c1ccc(N2C(=O)NC(=O)/C(=C/C=C/c3ccco3)C2=O)cc1	PGE2 EP2 inh 59
CC(=O)O[C@@H]1C[C@@]2(C)[C@H](c3ccoc3)C[C@H]3O[C@]32[C@]2(C)C(=O)C(O)=C3C(C)(C)C(=O)C=C[C@]3(C)C12 (stereo partly drawn)	none (no result: Tb hexokinase, MT stabilize HCS, HMGR II inh, bCat nuc transl)
COc1cccc(NP(=O)(Oc2ccccc2)Oc2ccccc2)c1	MT stabilize HCS 18
O=C1NC(=S)NC(=O)C1=Cc1cccc2cc3ccccc3cc12	PGE2 EP2 inh 98!, bCat nuc transl 58 (no result: MT stabilize HCS, HMGR II inh)
CCOC(=O)C1(c2ccccc2)CCN(CC(=O)Nc2cccc3ccccc23)CC1	EP2 modulator 63
O=[N+]([O-])c1cc(-c2ccc([As](=O)(O)O)cc2)ccc1[As](=O)(O)O	PGE2 EP2 inh 47! (no result: MT stabilize HCS, HMGR II inh)
Cc1c([C@@H](C)[C@H]2NC[C@H](C)C[C@@H]2O)ccc2c1C[C@@H]1[C@@H]2CC=C2C[C@@H](O)CC[C@@]21C	PGE2 EP2 inh 43 (no result: Tb hexokinase, MT stabilize HCS, HMGR II inh, bCat nuc transl)
O=C(O)[C@@H](O)[C@@H](O)[C@@H]1[O][Sb][O][C@@H]1CO	PGE2 EP2 inh 51 (no result: Tb hexokinase, MT stabilize HCS, HMGR II inh, bCat nuc transl)
C[C@@H](O)CN(CCN(C[C@@H](C)O)C[C@@H](C)O)C[C@@H](C)O.O=[N+]([O-])O.[Cu]	PGE2 EP2 inh 41 (no result: Tb hexokinase, MT stabilize HCS, HMGR II inh, bCat nuc transl)
COc1cccc(CN2CCN(C(=O)COc3ccccc3)[C@@H](C)C2)c1	none (no result: PGE2 EP2 inh, Tb hexokinase, MT stabilize HCS, HMGR II inh, bCat nuc transl)
COc1ccc(C2(O)CC3CCC(C2)N3CCCC(=O)c2ccc(C)cc2)cc1 (stereo not drawn)	none (no result: PGE2 EP2 inh, Tb hexokinase, MT stabilize HCS, HMGR II inh, bCat nuc transl)
C[C@]12CC(=CO)C(=O)C[C@@H]1CC[C@@H]1[C@@H]2CC[C@@]2(C)[C@H]1CC[C@]2(C)O	none (no result: PGE2 EP2 inh, Tb hexokinase, EP2 modulator, MT stabilize HCS)
O=C1/C(=C/c2ccc(Cl)c(Cl)c2)N2CCC1CC2	none (no result: Tb hexokinase, MT stabilize HCS, HMGR II inh, bCat nuc transl)
CC(=O)N1CCCc2cc(C(O)CN3CC=C(c4ccc(F)cc4)CC3)ccc21 (stereo not drawn)	none (no result: Tb hexokinase, MT stabilize HCS, HMGR II inh, bCat nuc transl)
O=C1NC(=O)N(Cc2ccccc2)C(=O)/C1=C\c1ccco1	none
CC1=C2C(=O)[C@H]3[C@@H](CC=C4C[C@@H](O)CC[C@@]43C)[C@@H]2CC[C@@]12O[C@@H]1C[C@H](C)CN[C@H]1[C@@H]2C	PGE2 EP2 inh 41 (no result: Tb hexokinase, MT stabilize HCS, HMGR II inh, bCat nuc transl)
COc1ccc(CN2CCN(C(=O)COc3ccc(C)cc3)CC2)cc1OC	none (no result: Tb hexokinase, MT stabilize HCS, HMGR II inh, bCat nuc transl)
C=CCSc1nc2ccccc2c(=O)n1-c1ccccc1C	EP2 modulator 78 (no result: Tb hexokinase, MT stabilize HCS, HMGR II inh, bCat nuc transl)
CC1=CC(=C2C(=O)NC(=S)NC2=O)C=C(C(F)(F)F)N1Cc1ccccc1	MT stabilize HCS 15
CC1=CC(=C2C(=O)NC(=S)NC2=O)C=C(C(F)(F)F)N1CCc1ccccc1	MT stabilize HCS 25
CC(C)c1ncc(CN2C3CCC2CC(O)(c2ccc(F)cc2)C3)cn1 (stereo not drawn)	none (no result: Tb hexokinase, MT stabilize HCS, HMGR II inh, bCat nuc transl)
CN(C)C(=S)SSC(=S)N(C)C	PGE2 EP2 inh 125
Cc1nc(-c2ccccc2)c(CC(=O)N2CCCCC2CN2CCCCC2)s1 (stereo not drawn)	none (no result: Tb hexokinase, MT stabilize HCS, HMGR II inh, bCat nuc transl)
c1ccc(-c2cc(-c3ccccc3)[n+](-c3ccccc3)c(-c3ccccc3)c2)cc1	PGE2 EP2 inh 64 (no result: MT stabilize HCS, HMGR II inh)
CC1=CC(=C2C(=O)NC(=O)NC2=O)C=C(C(F)(F)F)N1Cc1ccccc1	none

Screens (PubChem BioAssay)
